Here are results for 74 sequences from the array DNA melting data of Ke et al. (doi:10.1101/2024.01.08.574731).

A short description of data set [1]: folding enthalpy; higher = less favourable; fluorescence melt of hairpins on a sequencing array, two-state fit. The note with it: sodium 0.088 M. The essentials:
(§1)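 On a sequenced MiSeq flow cell, library hairpins with annealed Cy3 and quencher oligos were imaged for Cy3 fluorescence in 2.5 °C steps up to 60 °C, in 50 mM Na-HEPES pH 8.0, 25 mM NaCl. Normalisation used pre-quench Cy3 and control constructs. Bootstrapped two-state fits gave melting temperature and folding enthalpy, combined by inverse variance across four replicates and with fitted temperatures raised by 9.35 °C to match UV melts.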

A short description of data set [2]: melting temperature; fluorescence melt of hairpins on a sequencing array, two-state fit, raised by 9.35 °C to match UV melts. The note with it: sodium 0.088 M. The procedure, abridged: as §1

On to GCTACAGCGAAAGCTAGC (((..(((....)))))), for which the folding enthalpy in data set [1] is -16.3 kcal/mol. Further, the Tm in data set [2] is 44.5 °C.
Take GTGTCGGGAAACCGGTAC ((..(((....)))..)): the folding enthalpy in data set [1] was -22.7 kcal/mol. Further, in data set [2], the Tm turned out to be 37.6 °C.
As to GCACCGCGAAAGCAATGC (((..((....))..))), the folding enthalpy in data set [1] is -8.2 kcal/mol. Moreover, in data set [2], the Tm was 27.3 °C.
The like results for GCGTGTACGAAAGTACGC (((..(((....)))))) were, in that order, -15 kcal/mol and 53.1 °C.
With GCGCCACCGAAAGGTCGC (((..(((....)))))), the folding enthalpy in data set [1] is -23.5 kcal/mol. Moreover, the Tm in data set [2] was 51.4 °C.
On the same counts, the results for GTCCGCGAAAGCGAGAC ((((((....))).))) are -14.2 kcal/mol and 59.2 °C.
The like results for GTCCAGGCGAAAGCCGAC (((..(((....)))))) were, in that order, -9.61 kcal/mol and 37 °C.
The like results for GATCACTATAGTGATC ((((((....)))))) were, in that order, -38.1 kcal/mol and 58.8 °C.
Regarding TGTACGAAAGTACA (((((....))))), the folding enthalpy in data set [1] was -14.6 kcal/mol. The Tm in data set [2] was 54.7 °C.
On the same counts, the results for GATCGCTCATGCGATC ((((((....)))))) are -40.2 kcal/mol and 67.8 °C.
On the same counts, the results for GCGTCGCGAAAGCATCGC (((..((....))..))) are -17.9 kcal/mol and 53.8 °C.
The like results for GCGAACGATCGC ((((....)))) were, in that order, -21.1 kcal/mol and 41.1 °C.
For the sequence GATCAGGATCTGATC ((((((...)))))), the folding enthalpy in data set [1] was -32.1 kcal/mol. In addition, in data set [2], the Tm is 48 °C.
The like results for GGTCACGAAAGTGCCACC ((((((....)))..))) were, in that order, -12.9 kcal/mol and 44.4 °C.
On the same counts, the results for GTTGCTACGAAAGTAAAC (((..(((....)))))) are -9.44 kcal/mol and 28.6 °C.
The like results for GATCTCGTGTGAGATC ((((((....)))))) were, in that order, -37 kcal/mol and 53.1 °C.
Consider ATCGGGAAACCGAT (((((....))))), for which the folding enthalpy in data set [1] was -24.1 kcal/mol. Moreover, the Tm in data set [2] is 50.2 °C.
The like results for GTTTGTCGAAAGACGAAC (((.(((....))).))) were, in that order, -39 kcal/mol and 53.1 °C.
The like results for GGAGGGGGAAACCCCTCC (((((((....))))))) were, in that order, -32 kcal/mol and 69.3 °C.
As to GAGGCCGGAAACGACCTC ((((.((....)).)))), the folding enthalpy in data set [1] was -44.9 kcal/mol. Besides, the Tm in data set [2] stood at 52.9 °C.
On the same counts, the results for GCGAGCCGAAAGGCCCGC (((.(((....))).))) are -26.1 kcal/mol and 67.8 °C.
The like results for GATCAGCGAAAGCTTATC (((.(((....))).))) were, in that order, -20.2 kcal/mol and 38.9 °C.
On the same counts, the results for GCGTAAGCGAAAGCTCGC (((..(((....)))))) are -17.6 kcal/mol and 48.4 °C.
For the sequence GCTATTCCGAAAGGAAGC (((..(((....)))))), the folding enthalpy in data set [1] is -14.7 kcal/mol. Moreover, in data set [2], the Tm stood at 32.9 °C.
The like results for GATCAAAATCTTGATC ((((((....)))))) were, in that order, -27.8 kcal/mol and 39.9 °C.
The like results for GATCCGTCCCGGATC ((((((...)))))) were, in that order, -39.4 kcal/mol and 61 °C.
The like results for GCCGGCGAAAGCCTGGC ((((((....))).))) were, in that order, -24.8 kcal/mol and 68.8 °C.
Regarding GGTCCTGGAAACGGGATC (.(((.(....).))).), the folding enthalpy in data set [1] was -28.5 kcal/mol. The Tm in data set [2] amounted to 38.4 °C.
On the same counts, the results for GTTGTGGGAAACTGCAAC ((((..(....)..)))) are -12.7 kcal/mol and 39.3 °C.
On the same counts, the results for GATGACCGAAAGGTGATC (((.(((....))).))) are -26.9 kcal/mol and 47.7 °C.
On the same counts, the results for GAGGGAGAAATCCCTC ((((((....)))))) are -36 kcal/mol and 53.8 °C.
Take GCCAGAACGAAAGTTGGC (((..(((....)))))): in data set [1], the folding enthalpy is -35.8 kcal/mol. The Tm in data set [2] was determined as 49.8 °C.
With GATCGAAAGTCGATC ((((((...)))))), the folding enthalpy in data set [1] was -30.5 kcal/mol. In data set [2], the Tm amounted to 48.8 °C.
On to GCACTTCGAAAGAAATGC (((.(((....))).))), for which the folding enthalpy in data set [1] was -31.3 kcal/mol. Besides, the Tm in data set [2] was 42.3 °C.
On the same counts, the results for GGTTAAGAAATTAACC ((((((....)))))) are -23.8 kcal/mol and 43.5 °C.
The like results for GATCGTGGCGACGATC ((((((....)))))) were, in that order, -29.9 kcal/mol and 61.4 °C.
The like results for GCACAGCGAAAGCACTGC (((..((....))..))) were, in that order, -11.7 kcal/mol and 35.8 °C.
For the sequence GGATGCGAAAGCAATCC ((((((....))).))), the folding enthalpy in data set [1] was -27.8 kcal/mol. Moreover, the Tm in data set [2] was 57.9 °C.
On the same counts, the results for GCGGATGGAAACGTTCGC (((.(.(....).).))) are -28.2 kcal/mol and 44.1 °C.
Consider GGCTGAGGAAACTTGGCC (((..((....))..))), for which the folding enthalpy in data set [1] was -30.8 kcal/mol. Moreover, in data set [2], the Tm amounted to 43.8 °C.
The like results for GTTAATGGAAACATTAAC (((((((....))))))) were, in that order, -37.7 kcal/mol and 49.4 °C.
The like results for GGTATGGGAAACCATGCC ((.((((....)))).)) were, in that order, -37.4 kcal/mol and 51.3 °C.
On the same counts, the results for GCAGAGGGAAACCCCTGC ((((.((....)).)))) are -33.7 kcal/mol and 49 °C.
GGCTCGGGAAACCGGGCC (((.(((....))).))): the folding enthalpy in data set [1] is -38.4 kcal/mol. For the same sequence, the Tm in data set [2] came out at 66 °C.
Regarding GATCCCACATGGGATC ((((((....)))))), the folding enthalpy in data set [1] was -45.5 kcal/mol. Further, the Tm in data set [2] turned out to be 60.8 °C.
The like results for GGACCACGAAAGTGTTCC (((.(((....))).))) were, in that order, -24.8 kcal/mol and 49.4 °C.
The like results for GGCCGTGCGAAAGCAGCC (((..(((....)))))) were, in that order, -16.3 kcal/mol and 46.6 °C.
For GCCACCGAAAGGTTGGGC ((((((....)))..))), the folding enthalpy in data set [1] is -20.8 kcal/mol. For the same sequence, the Tm in data set [2] was determined as 52.6 °C.
On the same counts, the results for GGGGTGGGAAACCACTCC ((.((((....)))).)) are -35.1 kcal/mol and 54.6 °C.
On the same counts, the results for GATATCCGAAAGGAGATC (((.(((....))).))) are -33.1 kcal/mol and 49.9 °C.
The like results for GTTCAGCCGAAAGGCAAC (((..(((....)))))) were, in that order, -7.39 kcal/mol and 31.4 °C.
On to GATCATGCCAATGATC ((((((....)))))), for which, in data set [1], the folding enthalpy was -45.4 kcal/mol. Further, in data set [2], the Tm is 58.5 °C.
On the same counts, the results for GTGCCCGAAAGGGAGCAC ((((((....)))..))) are -25.2 kcal/mol and 55.6 °C.
On the same counts, the results for GCTGAGGAAACTCAGC ((((((....)))))) are -37.7 kcal/mol and 63.5 °C.
The like results for GGGGTGTCGAAAGACCCC (((..(((....)))))) were, in that order, -30.4 kcal/mol and 58.7 °C.
With GCCCAGCGAAAGCCGAGC ((.(.((....)).).)), the folding enthalpy in data set [1] was -7.29 kcal/mol. The Tm in data set [2] came out at 40.6 °C.
On the same counts, the results for GAGATTGGAAACAATCCC (.(((((....))))).) are -19.6 kcal/mol and 34 °C.
On the same counts, the results for GTTTTATCGAAAGATAAC (((..(((....)))))) are -11.4 kcal/mol and 29.8 °C.
As to GACTACACGAAAGTGGTC (((..(((....)))))), the folding enthalpy in data set [1] was -14.2 kcal/mol. Besides, the Tm in data set [2] turned out to be 40 °C.
Consider GCACTAGGAAACTGGTGC ((((.((....)).)))), for which, in data set [1], the folding enthalpy is -34.5 kcal/mol. Besides, the Tm in data set [2] was 52.9 °C.
As for GTAGTCGAAAGACTTTAC ((((((....)))..))), the folding enthalpy in data set [1] is -13.7 kcal/mol. Further, in data set [2], the Tm was determined as 29.5 °C.
On the same counts, the results for GCGTCGCGAAAGCACCGC (((..((....))..))) are -20.8 kcal/mol and 53.9 °C.
The like results for GTAATTGGAAACAGTTAC ((((.((....)).)))) were, in that order, -21.2 kcal/mol and 35.9 °C.
On the same counts, the results for GGAGATGGAAACGTCTCC (((((.(....).))))) are -36.9 kcal/mol and 49.5 °C.
Regarding GATCCGTGGGCGGATC ((((((....)))))), in data set [1], the folding enthalpy is -30.1 kcal/mol. Besides, the Tm in data set [2] amounted to 66.1 °C.
The like results for GATACACGAAAGTGATC (((.(((....)))))) were, in that order, -12.4 kcal/mol and 36.8 °C.
The like results for GACGGCCCGAAAGGGGTC (((..(((....)))))) were, in that order, -8.8 kcal/mol and 44.1 °C.
On the same counts, the results for GGACCGGGAAACCGATCC (((.(((....))).))) are -35.7 kcal/mol and 48 °C.
As to GCATAGCGAAAGCTAGGC ((.((((....)))).)), the folding enthalpy in data set [1] was -27.1 kcal/mol. The Tm in data set [2] worked out at 67 °C.
On the same counts, the results for GGCAAGGGAAACCTTGCC (((((((....))))))) are -33.1 kcal/mol and 67.8 °C.
The like results for GGCGACCGAAAGGTGGCC (((.(((....))).))) were, in that order, -29.2 kcal/mol and 67.9 °C.
On the same counts, the results for GGACGCGAAAGCGACTCC ((((((....)))..))) are -11.6 kcal/mol and 46.2 °C.
As for GATCTAAATCTAGATC ((((((....)))))), the folding enthalpy in data set [1] was -25.2 kcal/mol. Moreover, in data set [2], the Tm is 35.4 °C.
GCCTGACGAAAGTCGGC (((.(((....)))))): in data set [1], the folding enthalpy is -23.2 kcal/mol. The Tm in data set [2] was determined as 63.1 °C.
